T cell HTS – modulates CD8 T cell binding to vesicles; 2C CD8+ T cell-vesicle binding, flow cytometry; hits give low values; response (vesicle binding), % at 7 µM; actives 0.068% (n = 330,000); AID 2052;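 active means response, share of CD8 T cells binding vesicles, and their 90th percentile fluorescence all below set limits, cut at about 80% in these data, passing the limit was not always enough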;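 further: values below 100% mean blocked vesicle binding to the CD8+ T cells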
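incubation = binding step 1.5 h, 37 °C, antibody labelling 20 min, ice | test system = 2C mouse CD8+ T cells | read-out basis = percent CD8+ FL2 mean versus row control | controls = Peptide-free naked vesicles (low) and QL9 vesicles with 0.7% DMSO vehicle (high) | detection = flow cytometry of vesicle-bound cells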
Mcl1-Bid inh – disrupts binding of human Mcl-1 to Bid peptide. Q07820. TR-FRET Mcl-1/Bid-Dy647 peptide binding, 1536-well. inhibition, % at 21.7 µM. actives 0.97% (n = 220,000). AID 1021;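 active means compounds that cut the binding signal by more than half at the single screening dose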;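 further: His-tagged Mcl-1 with europium anti-His antibody binding Bid BH3 peptide; 0% = Mcl-1 plus peptide wells and 100% = peptide-only wells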
Mcl1-Noxa inh – Mcl-1/Noxa interaction inhibition | Q07820 | TR-FRET Mcl-1/Noxa peptide binding, 2 h | inhibition, % at 21.7 µM | actives 1.5% (n = 220,000);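 active means compounds that cut the protein-peptide binding signal by more than 50% relative to plate controls in a single-dose test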;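 further: His-tagged Mcl-1 with rhodamine Noxa BH3 peptide and terbium anti-His antibody; 0% = Mcl-1 plus Noxa peptide wells and 100% = peptide-only wells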
MCL1 BIM primary – inhibitors of human MCL1 binding to BIM-BH3 peptide; GST-MCL1 / FITC-Bim-BH3 fluorescence polarization; inhibition, % at 10.9 µM; actives 0.68% (n = 320,000); AID 2057;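 active means inhibition above the mean inhibition of all tested compounds plus 3 SD, set per campaign, cut at about 40% in these data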;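 further: 0% = DMSO wells and 100% = unlabeled Bim-BH3 peptide control; higher means more loss of mP so more displacement of Bim peptide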
Bim-Mcl-1 – human Bim-Mcl-1 interaction inhibition; Q07820; Bead-based flow cytometry, Bim peptide-Mcl-1 binding; inhibition, % at 10 µM; actives 0.1% (n = 190,000); in the data active means inhibition above about 40%;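 further: 0% = no compound tracer wells and 100% = peptide blocker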
Pemphigus Ab inh – inhibitors of pemphigus antibody binding to human desmoglein-3 | P32926 | DSG3-coupled beads, scFv-anti-DSG3-GFP binding, flow cytometry; hits give low values | binding (percent of control), % at 10 µM | actives 0.48% (n = 310,000) | AID 588358;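 active means binding more than 3 SD below its plate's average and above zero; inconclusive means below that plate limit but binding exactly zero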;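 further: hits lower antibody fragment binding to DSG3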
Numbers without * were called inactive; i = inactive; ? = inconclusive; . = no result given. In the library only some 2.3% were active in any assay of this set; here they are far more common.

SMILES	T cell HTS	Mcl1-Bid inh	Mcl1-Noxa inh	MCL1 BIM primary	Bim-Mcl-1	Pemphigus Ab inh
COc1cc(/C=C2\SC(=O)N(Cc3ccc(F)cc3)C2=O)cc([N+](=O)[O-])c1O	.	22	97*	.	3	95
COc1ccccc1S(=O)(=O)N(C)C[C@@H]1OCc2cn(nn2)CCCC(=O)N([C@@H](C)CO)C[C@H]1C	.	.	.	.	.	107
COc1cccc(/C=N/n2c(SC)nnc2-c2ccccc2)c1O	298	-98	51*	8	0	102
CCCCN(C)S(=O)(=O)c1ccc(C(=O)N=c2sc3cc(NC(C)=O)ccc3n2C)cc1	502	70*	29	0	-29	122
CC(C)(C)C1=CC(=O)C(=O)C(C(C)(C)C)=C1	138	39	63*	26	-7	91
CN(C)N1C(=O)c2c(Cl)c(Cl)c(Cl)c(Cl)c2C1=O	.	.	.	.	.	118
Cc1ccc(/C=C2/C(=O)c3ccc(C(=O)O)cc3C2=O)o1	.	-95	72*	.	0	100
CC(Nc1nc(-c2ccc(F)cc2)cs1)c1nc2cc(Cl)c(Cl)cc2n1CCCO (centres undefined)	106	.	.	2	.	87*
CCOC(=O)c1cc(-c2ccco2)nc2c1c(C)nn2-c1ccccc1	141	14	56*	9	5	93
Cc1cc(C)nc(N/N=C/C2=C(N3CCOCC3)C(=C/c3ccccc3)/CC2)n1	198	-21	53*	10	-3	102
CCC(C)[C@H](N)C(=O)N[C@H]1CCC2C3CC=C4C[C@@H](O)CC[C@]4(C)C3CC[C@@]21C (some centres undefined)	.	.	.	.	.	105
CCc1ccc2nc(N3C(=O)C(O)=C(C(=O)c4ccco4)C3c3cccs3)sc2c1 (centres undefined)	520	19	53*	7	1	289
CCCCN(C(=O)Cn1ncc(Cl)c(Cl)c1=O)c1c(N)n(CC(C)C)c(=O)[nH]c1=O	359	-1	66*	16	.	95
Cc1ccc(-c2ccc(/C=N/N=C3/NC(=O)C(CC(=O)O)S3)o2)c([N+](=O)[O-])c1 (centres undefined)	186	-37	29	22	1	103
COc1cccc(OCc2cc(C(=O)N3CCN(C(C)=O)CC3)no2)c1	256	.	.	4	.	.
COc1cc(/C=C(\C#N)c2nc3ccccc3[nH]2)cc(OC)c1O	443	-23	72*	-95	5	107
COc1ccc(N(C)S(=O)(=O)c2cccc(C(=O)N3CCN(S(=O)(=O)c4ccc(C)cc4)CC3)c2)cc1	195	.	.	-4	.	100
Cc1ccc(N2C(=O)C(Cl)=C(N3CCCCCC3)C2=O)c(C)c1	0.0*	.	.	0	.	116
CCOC(=O)CSc1nc(N)c(C(=O)Nc2ccc(N(C)C)cc2)s1	438	-50	90*	7	-6	102
COc1cc(OC)cc(-c2n[nH]c(=S)n2-c2ccc3c(c2)OCCO3)c1	169	-29	51*	-16	-5	102
O=C(O)c1ccc(NC2=C/C(=N/S(=O)(=O)c3ccccc3)c3ccccc3C2=O)cc1	.	-2	93*	.	3	104
CC(=O)Nc1c(O)c2cccc3c2n(c1=O)CCC3	685	.	.	-8	.	106
CN1C2C=C3C(C#N)=C(N)C(C#N)(C#N)[C@H](c4c(F)cccc4F)[C@H]3C1CC2 (some centres undefined)	167	-66	4	17	-1	100
CN(CC1CCCN(CCc2ccccc2F)C1)C(=O)c1cc2ccccc2o1 (centres undefined)	.	.	.	.	.	99
COCCCOc1ccnc(CS(=O)c2nc3ccccc3[nH]2)c1C (centres undefined)	501	.	.	23	.	106
SMILES	T cell HTS	Mcl1-Bid inh	Mcl1-Noxa inh	MCL1 BIM primary	Bim-Mcl-1	Pemphigus Ab inh
Cc1cccc(Cn2c(C)nc3c(N)c(C)c(C)cc32)c1	526	91*	-12	7	0	105
CC(C)[C@H](NC(=O)c1ccccc1F)C(=O)NC1CCCCCCC1	341	.	.	.	.	104
Cc1ccc2nc(/C(C#N)=C/c3ccc(-c4cccc([N+](=O)[O-])c4)o3)[nH]c2c1	199	36	80*	-123	0	107
O=C(COc1ccccc1)Nc1ccc2c(c1)Cc1cc(NC(=O)COc3ccccc3)ccc1-2	176	22	20	-2	113*	122
CSc1ccc(NC(=O)NCCCN2CCC(Cc3ccccc3)CC2)cc1	400	.	.	-2	.	106
COc1cccc(NC(=O)COC(=O)CCn2c(C)csc2=O)c1	535	.	.	7	.	109
O=C1CCC(=O)N1c1ccc(-c2nc3sc4c(c3c(=O)o2)CCC4)cc1	i	-12	-16	6	.	110
COc1ccc(/C=C2\SC(=S)N(CCCC(=O)NNC(=O)c3ccccc3O)C2=O)cc1	113	16	12	3	-3	101
Cn1nc(N2CCN(S(=O)(=O)c3ccccc3)CC2)c(=O)n(C)c1=O	530	.	.	-7	.	106
CCOc1ccc(N2Nc3n[nH]c(N)c3N2)cc1	688	-28	1	0	0	.
CS(=O)(=O)C1=NSC2=NC(=O)/C(=C\c3cccn3-c3ccc(Cl)cc3)C(=N)N21	763	-14	92*	17	14	98
Cc1cc(NC(=O)CS(=O)(=O)c2cn(Cc3ccc(F)cc3)c3ccccc23)no1	279	-22	5	3	-1	-23*
CCCN(Cc1cc2cc(C)ccc2[nH]c1=O)C(=O)c1ccccn1	176	-5	13	5	.	87
C=CCn1c(C)cc(C2=NNC(=Nc3ccc(C)cc3)SC2)c1C	210	-11	11	9	2	102
CCOc1cccc(C=NNc2ccc(S(=O)(=O)Nc3ccccc3C(=O)O)cc2[N+](=O)[O-])c1O	607	.	.	.	.	118
CCOC(=O)c1cnc(=O)[nH]c1C	0.0*	.	.	13	.	.
OCCN1CCN(CC(O)COCc2ccc3c(c2)OCO3)CC1 (centres undefined)	544	18	21	-5	-2	103
O=c1cc(CSc2nnc(Nc3ccccc3F)s2)nc2sccn12	121	-32	6	6	2	99
S=C(Nc1cc(Cl)ccc1Oc1ccccc1)N1CCN(c2ccccn2)CC1	171	.	.	.	.	99
C/C=C/c1ccc(OCCCCn2cncn2)c(OC)c1	158	57*	23	-3	-2	?
CN1C(=O)N(C)c2ccc(Br)c3cccc1c23	156	.	.	.	.	102
CC(=O)N1c2ccc(S(=O)(=O)N3CCC(C(=O)Nc4cccc(C(F)(F)F)c4)CC3)cc2CC1C (centres undefined)	227	.	.	-2	.	.
CCOC(=O)c1[nH]c2ccccc2c1NC(=O)C(CC)CC	265	-12	-7	5	-1	-14*
COC(=O)c1ccc(COC(=O)C2CCN(S(=O)(=O)c3c(C)cc(C)cc3C)CC2)o1	.	.	.	.	.	94
CCOc1ccc(N(C)C(=O)CCc2nnc3ccc(N4CCC5(CC4)OCCO5)nn23)cc1	321	.	.	0	.	.
